In brackets after ≈: the same amount, converted by molar mass.
Key:
[1] = system: Escherichia coli; assay: Synergistic antibacterial activity against Escherichia coli TG1 transformed with IncX3 plasmid expressing blaNDM-1 assessed as fractional inhibitory concentration index in presence of meropenem incubated for overnight by CLSI protocol based assay; assay type: functional; details: time 12 hrs
In short: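 FIC index from MICs of compound alone, meropenem alone, and the 1:1 (mass) compound–meropenem combination, read by eye after overnight incubation in a CLSI-based assay. FIC index = MICcombo/MICcpd + MICcombo/MICMem. FIC index ≤0.5 counted as synergy. At least triplicate assays. Clinical NDM-1 isolates for 17-39; E. coli TG1 carrying the IncX3 blaNDM-1 plasmid for 15.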

[2] = system: Escherichia coli; assay: Potentiation of meropenem-induced antibacterial activity against Escherichia coli TG1 transformed with IncX3 plasmid expressing blaNDM-1 assessed as bacterial growth inhibition by measuring meropenem MIC incubated for overnight by CLSI protocol based assay; assay type: functional; details: time 12 hrs
[3] = system: Escherichia coli; assay: Synergistic antibacterial activity against Escherichia coli TG1 transformed with IncX3 plasmid expressing blaNDM-1 assessed as ratio of negative logarithm of fractional inhibitory concentration index to non-hydrogen atom in presence of meropenem incubated for overnight by CLSI protocol based assay; assay type: functional; details: time 12 hrs
In short: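 In E. coli TG1 carrying the IncX3 blaNDM-1 plasmid, the FIC index was taken from overnight CLSI-based MICs of compound, meropenem and their 1:1 mass mixture, read by eye. Synergistic efficiency = −ln(FIC index) divided by the number of non-hydrogen atoms. At least triplicate assays.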

[4] = Growth inhibition of Escherichia coli TG1 transformed with IncX3 plasmid expressing blaNDM-1 incubated for overnight by CLSI protocol based assay; details: 12 h
[5] = Inhibition of bacterial VIM-1; parameters: species or system Bacteria
[6] = Inhibition of recombinant bacterial NDM-1 by fluorogenic assay; parameters: species or system Bacteria
[7] = Competitive inhibition of recombinant bacterial His6-tagged TEV protease site linked NDM-1 (32 to […] residues) expressed in Escherichia coli BL21 (DE3); parameters: species or system Bacteria
[8] = Covalent inhibition of bacterial NDM-1; parameters: species or system Bacteria

Row | SMILES | fractional inhibitory concentration index (FICI) [1] | MIC [2] | Ratio [3] | MIC [4] | IC50 [5] | IC50 [6] | IC50 [7] | Ki [8]
1 | O=c1c2ccccc2[se]n1-c1ccc(Cl)cc1 | 0.094 | 4 mg/L | 0.139 | >= 128 ug ml-1 | – | – | – | –
2 | O=c1c2ccccc2[se]n1CCO | 0.75 | 16 mg/L | 0.022 | 32 mg/L (≈ 132 µM) | – | – | – | –
3 | O=c1c2ccccc2[se]n1S(=O)(=O)c1ccc(Cl)cc1 | 0.375 | 16 mg/L | 0.049 | >= 128 ug ml-1 | – | – | – | –
4 | Cl.NCCCn1[se]c2ccccc2c1=O | 0.281 | 2 mg/L | 0.091 | 8 mg/L | – | – | – | –
5 | O=c1c2ccccc2[se]n1CCNCc1ccccc1 | 0.188 | 8 mg/L | 0.084 | >= 128 ug ml-1 | – | – | – | –
6 | O=C(NCCn1[se]c2ccccc2c1=O)c1ccccc1 | 0.375 | 16 mg/L | 0.047 | >= 128 ug ml-1 | – | – | – | –
7 | O=c1c2ccccc2[se]n1-c1ccc(CO)cc1 | 0.375 | 16 mg/L | 0.054 | >= 128 ug ml-1 | – | – | – | –
8 | Cl.NCCn1[se]c2ccccc2c1=O | 1.063 | 4 mg/L | -0.005 | 4 mg/L | – | – | – | –
9 | CCCC[n+]1ccn(CCCn2[se]c3ccccc3c2=O)c1 | 0.188 | 8 mg/L | 0.076 | >= 128 ug ml-1 | – | – | – | –
10 | CC(C)c1ccc(-n2[se]c3ccccc3c2=O)cc1 | 0.375 | 16 mg/L | 0.052 | >= 128 ug ml-1 | – | – | – | –
11 | COc1cccc(C(=O)n2[se]c3ccccc3c2=O)c1 | 0.188 | 8 mg/L | 0.084 | >= 128 ug ml-1 | – | – | – | –
12 | CCN(CC)CCn1[se]c2ccccc2c1=O | 0.5 | 16 mg/L | 0.041 | 64 mg/L (≈ 215 µM) | – | – | – | –
13 | C[C@H](C(=O)N[C@H](C)C(=O)O)n1[se]c2ccccc2c1=O | 0.375 | 16 mg/L | 0.049 | >= 128 ug ml-1 | – | – | – | –
14 | O=c1c2ccccc2[se]n1CCCn1ccnc1 | 0.375 | 16 mg/L | 0.054 | >= 128 ug ml-1 | – | – | – | –
15 | O=c1c2ccccc2[se]n1Cc1ccccc1 | 0.375 | 8 mg/L | 0.058 | 32 mg/L (≈ 111 µM) | – | – | – | –
16 | O=C(NCCn1[se]c2ccccc2c1=O)c1cccs1 | 0.188 | 8 mg/L | 0.084 | >= 128 ug ml-1 | – | – | – | –
17 | O=c1c2ccccc2[se]n1CCN1CCCCC1 | 0.375 | 16 mg/L | 0.054 | >= 128 ug ml-1 | – | – | – | –
18 | COP(=O)(NCCn1[se]c2ccccc2c1=O)OC | 0.188 | 8 mg/L | 0.084 | >= 128 ug ml-1 | – | – | – | –
19 | O=c1c2ccccc2[se]n1Cc1cccc(N2CCCCC2)c1 | 0.375 | 16 mg/L | 0.043 | >= 128 ug ml-1 | – | – | – | –
20 | O=C(O)c1cccc(-n2[se]c3ccccc3c2=O)c1 | 0.375 | 8 mg/L | 0.052 | 32 mg/L (≈ 101 µM) | – | – | – | –
21 | CCN1CCC[C@@H]1Cn1[se]c2ccccc2c1=O | 0.5 | 16 mg/L | 0.039 | 64 mg/L (≈ 207 µM) | – | – | – | –
22 | O=C(O)[C@@H]1SC[C@H]2CS[C@H](CS)N21 | – | – | – | – | 23 µM | – | – | –
23 | O=C(O)c1ccc(-n2[se]c3ccccc3c2=O)cc1 | 0.125 | 4 mg/L | 0.109 | 64 mg/L (≈ 201 µM) | – | – | – | –
24 | CC(C)(C)OC(=O)NCCCn1[se]c2ccccc2c1=O | 0.188 | 8 mg/L | 0.08 | >= 128 ug ml-1 | – | – | – | –
25 | CC1CN(CCn2[se]c3ccccc3c2=O)CC(C)O1 (stereo not given) | 0.375 | 16 mg/L | 0.049 | >= 128 ug ml-1 | – | – | – | –

Row | SMILES | fractional inhibitory concentration index (FICI) [1] | MIC [2] | Ratio [3] | MIC [4] | IC50 [5] | IC50 [6] | IC50 [7] | Ki [8]
26 | COc1ccc(-n2[se]c3ccccc3c2=O)cc1Cl | 0.75 | 32 mg/L | 0.015 | >= 128 ug ml-1 | – | – | – | –
27 | O=c1c2ccccc2[se]n1CCC1CCOCC1 | 0.188 | 8 mg/L | 0.084 | >= 128 ug ml-1 | – | – | – | –
28 | C#CCn1[se]c2ccccc2c1=O | 0.25 | 8 mg/L | 0.107 | 64 mg/L (≈ 271 µM) | – | – | – | –
29 | CC(C)(CC(=O)NCCn1[se]c2ccccc2c1=O)C(F)(F)F | 0.188 | 8 mg/L | 0.073 | >= 128 ug ml-1 | – | – | – | –
30 | CC(C)(C)CC(=O)NCCn1[se]c2ccccc2c1=O | 0.188 | 8 mg/L | 0.084 | >= 128 ug ml-1 | – | – | – | –
31 | NCCNCc1ccc(C(=O)N[C@H]2Cc3cccc(C(=O)O)c3O[B-]2(O)O)cc1 | – | – | – | – | – | 0.004 µM | – | –
32 | COc1ccc(Cn2[se]c3ccccc3c2=O)cc1 | 0.188 | 8 mg/L | 0.088 | >= 128 ug ml-1 | – | – | – | –
33 | O=C(NCCn1[se]c2ccccc2c1=O)OCc1ccccc1 | 0.375 | 16 mg/L | 0.043 | >= 128 ug ml-1 | – | – | – | –
34 | CN(C)CCn1[se]c2ccccc2c1=O | 0.375 | 16 mg/L | 0.065 | >= 128 ug ml-1 | – | – | – | –
35 | CCN1CCC[C@H]1Cn1[se]c2ccccc2c1=O | 0.5 | 16 mg/L | 0.039 | 64 mg/L (≈ 207 µM) | – | – | – | –
36 | O=C(O)[C@H]1CCCCN1C(=O)C(CS)Cc1ccccc1 (mixture of isomers) | – | – | – | – | – | – | 0.7 µM | –
37 | O=c1c2ccccc2[se]n1Cc1cccc(-c2ccccc2)c1 | 0.375 | 16 mg/L | 0.043 | >= 128 ug ml-1 | – | – | – | –
38 | C[C@@H](O)[C@H]1C(=O)N2C(C(=O)O)=C(S[C@@H]3CN[C@H](C(=O)N(C)C)C3)[C@H](C)[C@H]12 [MEROPENEM] | – | – | – | 64 mg/L (≈ 167 µM) | – | – | – | –
39 | O=c1c2ccccc2[se]n1-c1ccncc1 | 0.75 | 32 mg/L | 0.018 | >= 128 ug ml-1 | – | – | – | –
40 | CCN(CC)CCCC(C)n1[se]c2ccccc2c1=O (stereo not given) | 0.188 | 8 mg/L | 0.084 | >= 128 ug ml-1 | – | – | – | –
41 | Cc1ccc(C(=O)NCCn2[se]c3ccccc3c2=O)cc1 | 0.188 | 8 mg/L | 0.076 | >= 128 ug ml-1 | – | – | – | –
42 | CC(C)(OC(=O)NCCCn1[se]c2ccccc2c1=O)C(F)(F)F | 0.188 | 8 mg/L | 0.07 | >= 128 ug ml-1 | – | – | – | –
43 | O=C1N[Se]c2ccccc2C(=O)N1 | 0.25 | 8 mg/L | 0.107 | 64 mg/L (≈ 265 µM) | – | – | – | –
44 | COc1ccc(-n2[se]c3ccccc3c2=O)cc1 | 0.375 | 16 mg/L | 0.054 | >= 128 ug ml-1 | – | – | – | –
45 | O=C1CC[Se]N1c1ccccc1 | 0.75 | 32 mg/L | 0.024 | >= 128 ug ml-1 | – | – | – | –
46 | N[C@@H](C(=O)N[C@@H]1C(=O)N2C(C(=O)O)=C(Cl)CS[C@H]12)c1ccccc1 [CEFACLOR ANHYDROUS] | – | – | – | – | – | – | – | 2300 µM
47 | O=c1c2ccccc2[se]n1CCN1CCOCC1 | 0.5 | 16 mg/L | 0.039 | 64 mg/L (≈ 206 µM) | – | – | – | –
48 | O=C(O)Cn1[se]c2ccccc2c1=O | 0.281 | 2 mg/L | 0.091 | 8 mg/L (≈ 31.2 µM) | – | – | – | –
49 | O=C(NCCn1[se]c2ccccc2c1=O)c1ccc(F)cc1F | 0.75 | 32 mg/L | 0.013 | >= 128 ug ml-1 | – | – | – | –
50 | O=c1c2ccccc2[se]n1C1CCCCC1 | 0.25 | 8 mg/L | 0.087 | 64 mg/L (≈ 228 µM) | – | – | – | –

Reference: ChEMBL document CHEMBL4673212, “Investigation of synergistic antimicrobial effects of the drug combinations of meropenem and 1,2-benzisoselenazol-3(2H)-one derivatives on carbapenem-resistant Enterobacteriaceae producing NDM-1” (Eur J Med Chem, 2018)
